SIAE primary: human SIAE inhibitors, primary screen, biochemical, fluorescence polarization, FP-Rh probe, 1536-well HTS; SIAE FP-Rh probe binding; inhibition, % at 9.66 µM; actives 0.69% (n = 370,000);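 active means inhibition above a cutoff: mean of compounds within the control limits plus 3 SD of those, cut at about 17% in these data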;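 further: 0% = plate median of compound wells and 100% = probe without SIAE protein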
mABHD4 FP: ABHD4 inhibitors, primary screen, biochemical, fluorescence polarization, mouse; actives 0.54% (n = 370,000); inhibition, % at 8.92 µM; purified mABHD4, FP-Rh probe fluorescence polarization; (Lyso)-N-acylphosphatidylethanolamine lipase (Mus musculus), Q8VD66;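 active means inhibition exceeding the mean over every tested compound plus 3 SD, cut at about 30% in these data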;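 further: 0% = plate median of compound wells and 100% = S159A mutant with DMSO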
Target sequence (Q8VD66 whole entry, looked up): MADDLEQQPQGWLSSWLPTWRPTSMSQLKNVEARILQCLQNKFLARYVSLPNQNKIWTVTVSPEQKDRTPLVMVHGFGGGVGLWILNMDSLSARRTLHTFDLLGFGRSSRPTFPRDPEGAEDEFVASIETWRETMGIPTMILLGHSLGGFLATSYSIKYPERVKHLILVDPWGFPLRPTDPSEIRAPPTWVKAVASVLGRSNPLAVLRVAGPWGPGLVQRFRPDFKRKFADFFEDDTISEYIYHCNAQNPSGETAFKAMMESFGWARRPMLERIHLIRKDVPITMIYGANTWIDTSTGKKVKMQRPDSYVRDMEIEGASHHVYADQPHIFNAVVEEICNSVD
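system = mouse ABHD4 enzyme, wild type | medium = HEPES pH 7.0, NaCl, Pluronic buffer | also added = FP-Rh probe | incubation = Enzyme–compound pre-incubation 45 min, then probe 60 min, both 25 °C | technique = fluorescence polarization, excitation 525 nm, emission 598 nm, BODIPY TMR filters | controls = S159A mutant high control, sample median low control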
TCR-CD3 inh: inhibitors of human TCR-CD3 interaction, primary screen, biochemical, fluorescence, TAMRA-labeled TCR probe; T-cell receptor (TCR); actives 0.37% (n = 360,000); AID 651800, 2012; inhibition, % at 9.4 µM; in the data active means inhibition above about 19%;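 further: recombinant mutant TCR 2C K166C tagged with TAMRA read by polarization; 0% = receptor in buffer alone and 100% = receptor with positive control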
HTRA1 inhibitor: HTRA1 serine protease inhibitors, primary screen, biochemical, fluorescence polarization, HTS. Q92743. recombinant HTRA1, FP-rhodamine activity-based probe. inhibition, % at 5.96 µM. actives 0.5% (n = 340,000). AID 504803, 2011; in the data active means inhibition above about 36%;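 further: 0% = enzyme with DMSO and 100% = wells lacking enzyme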
pPAFAH FP inh: pPAFAH enzyme inhibitors, primary screen, biochemical, fluorescence polarization, human; Platelet-activating factor acetylhydrolase (Homo sapiens), Q13093; recombinant pPAFAH, FP-rhodamine probe fluorescence polarization; inhibition, % at 3.39 µM; actives 1.5% (n = 330,000);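 active means inhibition above the mean inhibition across the screen plus 3 SD, cut at about 25% in these data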;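 further: inhibitors block binding of the rhodamine activity-based probe so polarization drops; 0% = enzyme with DMSO and 100% = wells lacking pPAFAH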
SIAE inh conf: human SIAE inhibitors, retest, confirmation, biochemical, fluorescence polarization, FP-Rh probe, triplicate; shares compounds with SIAE primary; inhibition, % at 9.66 µM; actives 13% (n = 2,300); SIAE FP-Rh activity-based probe;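 active means mean inhibition of the replicates above the hit cutoff set in the primary screen, cut at about 17% in these data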;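 further: 0% = SIAE with DMSO and probe and 100% = probe without SIAE; inhibitors lower polarization as more probe stays unbound to SIAE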
An asterisk follows results filed as active. This is a sample that favours compounds with a hit; in the whole collection about 2.3% have one here.

c1coc(-c2nnc3n2N=C(c2ccc4c(c2)OCO4)CS3)c1 was read as SIAE primary 2.8 and mABHD4 FP 0.6.
CCOC(=O)c1ccc(NC(=O)C(C)N2C(=O)c3ccccc3C2=O)cc1 (stereo not drawn) was read as SIAE primary 8.8, mABHD4 FP -13.8, TCR-CD3 inh 6.0, HTRA1 inhibitor 1.0 and pPAFAH FP inh -0.1.
For CC(=O)OCC(=O)Nc1ccc(N=Nc2ccccc2)cc1 the results were SIAE primary 0.2, mABHD4 FP 0.6, TCR-CD3 inh 0.8, HTRA1 inhibitor 11.4 and pPAFAH FP inh 0.6.
COc1ccc(NC(=O)Nc2cccs2)cc1OC was read as SIAE primary 18.3*, mABHD4 FP 7.2, TCR-CD3 inh 0.3, HTRA1 inhibitor 4.3, pPAFAH FP inh 6.7 and SIAE inh conf 8.2.
COc1cc(CNc2ccc3[nH]c(=O)[nH]c3c2)cc(Br)c1OCc1ccccc1F was read as SIAE primary 21.4*, mABHD4 FP 11.8, TCR-CD3 inh -1.1, HTRA1 inhibitor -9.3 and SIAE inh conf 12.8.
Screening COc1cc(/C=N/Nc2nc(-c3ccc(S(=O)(=O)N(C)C)cc3)cs2)ccc1O returned SIAE primary 17.2*, mABHD4 FP 11.7, TCR-CD3 inh -9.5, HTRA1 inhibitor 8.0, pPAFAH FP inh 8.6 and SIAE inh conf 7.7.
`Cc1ccc2c(c1)c1c3n2CCN(C(=O)CN2CCN(C)CC2)C3CCC1` (stereo not drawn) gave SIAE primary 0.4, mABHD4 FP 3.8, TCR-CD3 inh 0.8, HTRA1 inhibitor 4.4 and pPAFAH FP inh 3.4.
O=C1OCC2=Nc3cccc4cccc(c34)N12 was read as SIAE primary -0.2, mABHD4 FP 17.2 and TCR-CD3 inh 4.0.
Cc1nc2c(C)cccc2cc1C(=O)N/N=C/c1cccnc1 was read as SIAE primary 18.3*, mABHD4 FP 4.6, TCR-CD3 inh 0.7, HTRA1 inhibitor 2.6, pPAFAH FP inh -3.3 and SIAE inh conf 2.5.
For CC(=NCc1cccc(Cl)c1)c1nc(-c2ccco2)oc1O the results were SIAE primary 21.4*, mABHD4 FP 1.4, TCR-CD3 inh -5.0, HTRA1 inhibitor -5.3, pPAFAH FP inh 7.0 and SIAE inh conf 0.7.
COc1cc(/C=C2\CCCc3c2nc2ccccc2c3C(=O)O)cc(OC)c1O was read as SIAE primary -2.2, mABHD4 FP 15.3, TCR-CD3 inh 2.4, HTRA1 inhibitor 9.6 and pPAFAH FP inh 8.9.
`COC(=O)C1CCCN(C(=O)C2CCN(S(=O)(=O)c3ccccc3[N+](=O)[O-])CC2)C1` (stereo not drawn) gave SIAE primary -7.4 and mABHD4 FP 2.5.
Screening CCOC(=O)C1=C(C)OC(N)=C(C#N)C1c1cc(SCC)oc1C (stereo not drawn) returned SIAE primary 18.8*, mABHD4 FP 1.1, TCR-CD3 inh 7.8, HTRA1 inhibitor 0.9, pPAFAH FP inh 1.1 and SIAE inh conf -7.6.
Screening CCCC(=O)N1CCC[C@]2(CC[C@H](CCC(C)=O)O2)C1 returned SIAE primary 2.3 and mABHD4 FP -0.7.
COc1cc([N+](=O)[O-])ccc1NC(=S)NNC(=O)c1ccc2c(c1)OCO2 was read as SIAE primary -1.7, mABHD4 FP 21.3, TCR-CD3 inh -2.9, HTRA1 inhibitor 0.4 and pPAFAH FP inh 18.5.
For CC(=O)OC12CCCN(C1)/C(=C/c1ccccc1)C2 (stereo not drawn) the results were SIAE primary 6.3 and mABHD4 FP 4.9.
`O=C(COc1ccccc1)NC(=S)Nc1cccc2c(O)cccc12` gave SIAE primary 25.0*, mABHD4 FP 29.1, TCR-CD3 inh 11.6, HTRA1 inhibitor 1.8 and SIAE inh conf 4.2.
Screening CC1CCN(C(=O)CSc2nnc(CNC(=O)c3ccco3)o2)CC1 returned SIAE primary 22.1*, mABHD4 FP 0.2, TCR-CD3 inh -1.9, HTRA1 inhibitor 1.6, pPAFAH FP inh 4.4 and SIAE inh conf 0.6.
Screening O=C(/C=C/[C@H]1O[C@@H](n2ccc(=O)[nH]c2=O)[C@H](O)[C@@H]1O)NCc1ccccc1 returned SIAE primary 1.8, mABHD4 FP -8.1 and TCR-CD3 inh 0.3.
COc1ccccc1OCCSc1nc2ccccc2n1CC(N)=O was read as SIAE primary 17.5*, mABHD4 FP -3.3, TCR-CD3 inh 2.8, HTRA1 inhibitor 2.7, pPAFAH FP inh 1.4 and SIAE inh conf -2.3.
Screening COc1cc(NC(=O)[C@H]2O[C@@H](n3ccc(N)nc3=O)[C@H](O)[C@@H]2O)cc(OC)c1OC returned SIAE primary 26.3*, mABHD4 FP -0.9, TCR-CD3 inh 0.8 and SIAE inh conf 20.0*.
Screening O=C(Nc1ccc(N2CCCC2)cc1)c1cccc(F)c1 returned SIAE primary 17.6*, mABHD4 FP 9.2, TCR-CD3 inh -9.7, HTRA1 inhibitor 26.1, pPAFAH FP inh 9.4 and SIAE inh conf -0.8.
C=CCn1c(=O)[nH]c2nc3cc(N=CN(C)C)c(C)cc3nc2c1=O was read as SIAE primary -2.2, mABHD4 FP 0.0, TCR-CD3 inh 8.6, HTRA1 inhibitor 2.8 and pPAFAH FP inh 3.7.
Screening CCc1nnc(NC(=O)CCc2c[nH]c3ccccc23)s1 returned SIAE primary 18.2*, mABHD4 FP 1.4, TCR-CD3 inh -1.1, HTRA1 inhibitor -1.3, pPAFAH FP inh 0.7 and SIAE inh conf 4.9.
Cc1[nH]c2ccc(F)cc2c1CCN1C(=O)OC(C)(C)C1(C)O (stereo not drawn) was read as SIAE primary 26.4*, mABHD4 FP -2.7, TCR-CD3 inh -7.3, HTRA1 inhibitor 9.2, pPAFAH FP inh 2.6 and SIAE inh conf 2.6.
Screening CCOc1ccc(NC(=S)Nc2cccc3ccccc23)cc1 returned SIAE primary 17.8*, mABHD4 FP -0.2, TCR-CD3 inh 3.4, HTRA1 inhibitor 0.6, pPAFAH FP inh 2.5 and SIAE inh conf -0.1.
FC(F)(F)Oc1ccc(Cn2ccc3ccc(-c4ccc5ccn(Cc6ccc(OC(F)(F)F)cc6)c5c4)cc32)cc1 was read as SIAE primary 3.9 and mABHD4 FP 1.2.
Screening COc1cc(C(=O)N2CCN(C3CCCCC3)CC2)cc(OC)c1OC returned SIAE primary 18.5*, mABHD4 FP 10.1, TCR-CD3 inh 5.7, HTRA1 inhibitor 4.5, pPAFAH FP inh -1.0 and SIAE inh conf 9.7.
For CC(C)[C@H](NC(=O)OC(C)(C)C)c1cc(C(=O)N2CCOCC2)c(N)s1 the results were SIAE primary -1.6, mABHD4 FP -6.6 and TCR-CD3 inh -6.2.

Compound activity (PubChem BioAssay)
